Screens: PubChem, several laboratories
RAM inhibit: blocks the yeast RAM network; S. cerevisiae dse1pr::URA3 reporter, 5-FOA growth OD615, 2 d; analog-sensitive cbk1-as2 kinase mutant strain; inhibition, % at 50 µM; 190,000 tested, 1.8% active;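 active = inhibition above a set limit, 3 SD over mean compound inhibition, cut at about 8.4% in these data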;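 note: 0% = DMSO-only wells with no growth and 100% = 10 µM 1-NA-PP1 full growth; inhibition rescues growth on 5-FOA so higher OD means more RAM inhibition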
NPY Y2 blocker: NPY-Y2 (human) receptor antagonism. P49146. NPY-Y2 expressing cells, antagonist mode. inhibition, % at 2.7 µM. 140,000 tested, 0.99% active;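 note: 0% = vehicle with agonist challenge and 100% = reference antagonist with challenge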
NPY Y1 blocker: NPY-Y1 (human) receptor antagonism | P25929 | HEK293-CNG Y1 cells, membrane potential fluorescence; NPY at EC95, then isoproterenol | inhibition, % at 3.6 µM | 200,000 tested, 1% active;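 active = inhibition above the campaign mean inhibition of all tested compounds plus 3 SD, cut at about 20% in these data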;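 note: 0% = DMSO wells given NPY plus isoproterenol and 100% = isoproterenol alone without NPY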
Target sequence (P25929 whole entry, looked up): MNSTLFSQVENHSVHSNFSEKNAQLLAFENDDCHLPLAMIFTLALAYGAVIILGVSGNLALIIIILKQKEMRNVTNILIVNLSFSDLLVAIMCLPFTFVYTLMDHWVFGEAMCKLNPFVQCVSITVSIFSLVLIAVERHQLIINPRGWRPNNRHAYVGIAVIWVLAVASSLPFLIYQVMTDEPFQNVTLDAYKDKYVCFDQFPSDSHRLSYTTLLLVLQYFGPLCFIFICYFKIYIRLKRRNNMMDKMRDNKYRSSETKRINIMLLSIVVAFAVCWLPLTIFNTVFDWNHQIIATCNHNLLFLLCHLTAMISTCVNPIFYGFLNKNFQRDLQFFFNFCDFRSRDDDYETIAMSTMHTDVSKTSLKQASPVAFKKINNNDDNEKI
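Assay system: HEK293 Y1/CNG channel cell line; Doses: single compound dose of 3.6 µM, 0.4% DMSO; Timing: dye 3 h, compound 60 min room temperature, stimulation 45 min; Technique: Membrane-potential fluorescent dye readout; Measure: % inhibition of NPY effect.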
NPY1 pot ag: potentiates or activates human NPY-Y1 receptor; NPY-Y1 expressing cells, potentiator/agonist activation; activation, % at 3.6 µM; 220,000 tested, 0.37% active; AID 1304; in the data active = activation above about 33%, passing the limit was not always enough;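 note: cells stimulated with NPY at EC10 then isoproterenol at EC100; 0% = low agonist plus stimulus and 100% = saturating agonist plus stimulus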
NPY-Y2 PAM-ag: human NPY-Y2 potentiation or agonism, primary screen. P49146. cells expressing NPY-Y2, potentiator/agonist read-out. activation, % at 3.6 µM. 220,000 tested, 0.45% active; in the data active = activation above about 27%;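 note: cells stimulated with NPY near EC25 plus isoproterenol at EC100; 0% = vehicle plus submaximal agonist and 100% = vehicle plus saturating agonist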
WT yeast gro inh: growth inhibition of WT yeast, mitochondrial fusion screen; inhibition, % at 10 µM; mitochondrial fusion phenotypic screen, WT strain; 190,000 tested, 2.1% active; in the data active = inhibition above about 58%; tested in S. cerevisiae
NPY1 antag conf: human NPY-Y1 antagonism, confirmation; shares compounds with NPY Y1 blocker; HEK293-CNG NPY-Y1, membrane potential fluorescence, cAMP; NPY challenge against isoproterenol-raised cAMP; inhibition, % at 3.6 µM; 1,200 tested, 21% active; in the data active = inhibition above about 20%;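 note: 0% = vehicle with agonist plus stimulus and 100% = stimulus alone without agonist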
NPY-Y2 antag ct: counter-screen for NPY-Y1 antagonists: human NPY-Y2 antagonism; 1,200 tested, 28% active; inhibition, % at 3.6 µM; HEK293 NPY-Y2 CNG membrane potential fluorescence; cells given NPY, then isoproterenol; shares compounds with NPY Y1 blocker;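 note: 0% = DMSO with agonist challenge and 100% = reference antagonist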
Active calls of the source: *; x = no result given. Sampled rows, rich in hits. Any-hit rate of the full collection: about 4.9%. Cut-off read from the data, not from the text of the source, unless noted: active = inhibition above about 17%; inactive = the rest.

SMILES	RAM inhibit	NPY Y2 blocker	NPY Y1 blocker	NPY1 pot ag	NPY-Y2 PAM-ag	WT yeast gro inh	NPY1 antag conf	NPY-Y2 antag ct
Cc1oc(-c2ccc(Cl)cc2)nc1CN1CCC(C(=O)N2CCN(Cc3ccccc3)CC2)CC1	1.7	16.9	25.3*	-59.1	-19.5	27.1	20.9*	28.7*
CN(C)CCOc1ccccc1C(C)(C)C	0.9	2.0	1.0	-23.7	-19.3	-13.6	x	x
CCCSc1nc(-n2ncc(C#N)c2N)c2c3c(sc2n1)CCC(C)C3 (configuration not stated)	3.1	12.2	21.1*	-54.5	-27.7	64.3*	6.1	10.6
Cc1ccc(NS(=O)(=O)c2cc(C(=O)N3CCc4ccccc4C3)ccc2Cl)cc1	5.5	6.4	7.7	4.1	-14.7	-4.5	x	x
C=C(Cl)COc1ccc2c(CCCC)cc(=O)oc2c1	0.5	5.6	21.5*	-14.0	-0.6	15.2	3.3	24.2*
CC1CC1c1ccc(/C=C(\C#N)C(=O)Nc2ccccc2Cl)o1 (configuration not stated)	-0.9	5.2	23.3*	-2.2	-3.3	2.1	11.3	8.0
O=C1C=C(c2ccccc2)CC(/C=C/c2ccccc2)C1 (configuration not stated)	4.4	8.8	23.5*	-38.2	3.7	55.2	16.3	10.1
CCOc1ccc2c(c1)C(C)=CC(C)(C)N2S(=O)(=O)c1ccc(C)cc1	7.1	x	56.9*	-28.0	-23.9	72.4*	39.4*	25.1*
COc1cccc(-c2cc(C(=O)Nc3cc(OC)c(OC)c(OC)c3)no2)c1	8.1	3.7	5.3	-55.4	-5.2	-6.1	x	x
COc1ccc(C(C)=O)cc1COc1ccc(F)cc1	-0.1	x	0.1	-18.6	0.4	16.2	x	x
CCOC(=O)c1c(C)n(-c2ccc(C)cc2)c2ccc(OCC(O)CNCC3CCCO3)cc12 (configuration not stated)	-1.2	x	59.1*	-124.0	-36.0	72.1*	61.5*	72.2*
CCc1c(-c2ccccc2)[n+](=O)c2c(n1[O-])CCC2	x	x	x	11.9	19.2	x	x	x
CC(C(=O)OCC(=O)c1c(N)n(C)c(=O)n(C)c1=O)N1C(=O)c2ccccc2C1=O (configuration not stated)	1.9	0.2	-2.7	5.4	8.8	15.3	x	x
Clc1ccc(-c2csc(=Nc3cccnc3)n2CCCn2ccnc2)cc1Cl	0.0	15.8	28.9*	-54.1	-4.1	38.1	18.8	13.8
Cc1ccc(C(=O)N2CCN(c3cccc(Cl)c3)CC2)cc1C	0.2	5.5	-0.6	-2.9	-1.2	54.7	x	x
COc1cccc(-n2nnc3c(=O)n(Cc4ccccc4F)cnc32)c1	0.1	11.8	30.2*	-47.6	-10.1	-16.5	9.0	7.2
COC(=O)c1sc2nc(SCc3ccccc3C#N)n(N)c(=O)c2c1C	2.9	0.1	-0.8	3.1	10.2	-2.6	x	x
Cc1nnc(SC2CC(=O)N(c3ccccc3)C2=O)s1 (configuration not stated)	-0.9	-0.4	-1.3	9.9	-14.8	11.2	x	x
COc1ccc(Cn2cc(C(=O)c3ccccc3)c(=O)c3cc(OC)ccc32)cc1	4.3	3.5	2.1	-11.9	17.0	5.3	x	x
CCOC(=O)c1c(C)n(-c2ccc(C)cc2)c2ccc(OCC(O)CNCCCO)cc12 (configuration not stated)	1.8	x	28.9*	-70.9	-55.9	32.5	36.1*	41.4*
CCOc1cc(-c2noc(N)c2C(=O)OC)cc(OCC)c1OCC	-0.5	7.5	22.2*	-30.2	-7.0	-6.5	6.3	3.9
CCOC(=O)C1=C(c2ccccc2)O/C(=C(/C#N)C(F)(F)F)S1	6.5	11.9	31.8*	-38.6	-13.8	21.4	10.3	42.4*
CCN(CC)S(=O)(=O)c1cccc(NC(=O)c2ccc(C#N)cc2)c1	5.0	x	22.2*	-13.6	-23.5	3.4	-0.7	2.7
CC1CCC(C(C)C)C(OC(=O)C[n+]2cc(-c3ccc(Cl)cc3)n3c2CCCCC3)C1 (configuration not stated)	-0.7	x	80.4*	-43.9	-12.3	21.8	45.1*	38.6*
CCn1nc(CC(=O)Nc2nnc(CC(=O)N3CCCC3)s2)c2ccccc2c1=O	2.8	4.3	20.4*	-17.6	-20.2	7.9	-0.7	4.2
SMILES	RAM inhibit	NPY Y2 blocker	NPY Y1 blocker	NPY1 pot ag	NPY-Y2 PAM-ag	WT yeast gro inh	NPY1 antag conf	NPY-Y2 antag ct
Cc1nc2sc3c(c2c(=O)[nH]1)CCCCC3	x	x	x	8.4	-10.1	x	x	x
COc1cc2cc(C)nc(Cc3cccc4ccccc34)c2cc1OC	-0.3	16.0	26.7*	-35.2	-38.6	16.8	8.7	13.0
O=S(=O)(NCc1ccc2c(c1)OCO2)c1ccc2c(c1)oc1ccccc12	2.0	8.5	21.5*	-29.8	-8.9	20.4	16.9	19.0*
CC(=O)Nc1ccc2nc(SCC(=O)N3CCOCC3)sc2c1	0.5	x	-0.4	-0.2	3.4	7.4	x	x
COc1ccccc1NC(=O)Cn1cncc1-c1ccc([N+](=O)[O-])cc1	1.2	-0.3	4.3	22.9	0.4	8.0	x	x
COC(=O)c1ccc(-n2nnnc2SCC(=O)Nc2ccccc2C(=O)OC)cc1	0.2	8.8	3.3	-3.0	-10.0	0.2	x	x
Cc1ccc(CNC(=O)CCc2nc(-c3cccs3)no2)cc1	2.5	7.3	21.4*	-20.1	-28.0	14.3	8.6	7.6
CCC(C)NC(=O)CSc1nc2c(sc(=S)n2Cc2ccco2)c(=O)n1-c1ccccc1 (configuration not stated)	5.7	11.8	17.6	-22.7	-40.1	15.8	x	x
CCN1CCCC1CNC(=O)C1CCN(Cc2nc(-c3cccc(Br)c3)oc2C)CC1 (configuration not stated)	-0.6	10.6	20.9*	-21.5	-25.9	-4.0	9.3	16.1
O=C(CSc1nnc(Cc2cccs2)n1CCc1ccccc1)N1CCCc2ccccc21	1.3	13.0	22.0*	-18.4	-18.8	12.8	6.6	6.1
COc1cccc(NC(=O)Nc2cnccn2)c1	1.4	x	4.9	13.9	7.9	19.9	x	x
Cc1cc2nc(SCCOC(=O)Nc3ccccc3)nc(C)c2cc1C	2.7	5.9	22.6*	-31.8	-3.2	11.7	4.2	13.8
C=CCn1c(N(C)C)nc2c1c(=O)[nH]c(=O)n2C	x	x	x	x	x	16.0	x	x
O=C(O)CSc1ccc2ccccc2n1	-0.5	9.6	20.4*	-29.1	-22.5	2.7	5.3	10.7
CC(C)CC(=O)NCc1ccc2[nH]c3c(c2c1)CCCC3	0.3	x	2.6	4.1	-3.4	-4.8	x	x
Cc1ccc(C(=O)Nc2nnc(C3CCCCC3)s2)o1	1.8	4.5	1.0	-24.2	-5.3	15.5	x	x
